Where a name gives a salt, the structure may show the parent alone. Some results are limits rather than exact numbers.

As a reminder, the pKi is the negative decadic logarithm of the Ki, by convention in mol/L. Read a low pKi as a high Ki.

In experiment [1] the target is T1, Alpha-2A adrenergic receptor [16-465]/Alpha-2B adrenergic receptor/Alpha-2C adrenergic receptor (Rattus norvegicus, UniProt P19328+P22086+P22909).
T1 construct: 16-465
T1 sequence (P22909 whole entry): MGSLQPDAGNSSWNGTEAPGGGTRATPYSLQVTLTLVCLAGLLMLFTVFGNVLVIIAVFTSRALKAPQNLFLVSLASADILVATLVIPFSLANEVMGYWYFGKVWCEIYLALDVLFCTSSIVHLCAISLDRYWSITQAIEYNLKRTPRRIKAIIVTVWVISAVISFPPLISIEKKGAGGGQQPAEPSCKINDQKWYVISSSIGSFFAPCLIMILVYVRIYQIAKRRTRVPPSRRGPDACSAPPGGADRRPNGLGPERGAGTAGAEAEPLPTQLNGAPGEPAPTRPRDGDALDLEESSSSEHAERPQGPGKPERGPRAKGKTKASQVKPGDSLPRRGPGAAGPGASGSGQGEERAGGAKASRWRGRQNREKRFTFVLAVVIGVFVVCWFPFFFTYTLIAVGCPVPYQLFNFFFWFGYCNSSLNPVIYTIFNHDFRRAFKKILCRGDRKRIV
T1 sequence (P22086 whole entry): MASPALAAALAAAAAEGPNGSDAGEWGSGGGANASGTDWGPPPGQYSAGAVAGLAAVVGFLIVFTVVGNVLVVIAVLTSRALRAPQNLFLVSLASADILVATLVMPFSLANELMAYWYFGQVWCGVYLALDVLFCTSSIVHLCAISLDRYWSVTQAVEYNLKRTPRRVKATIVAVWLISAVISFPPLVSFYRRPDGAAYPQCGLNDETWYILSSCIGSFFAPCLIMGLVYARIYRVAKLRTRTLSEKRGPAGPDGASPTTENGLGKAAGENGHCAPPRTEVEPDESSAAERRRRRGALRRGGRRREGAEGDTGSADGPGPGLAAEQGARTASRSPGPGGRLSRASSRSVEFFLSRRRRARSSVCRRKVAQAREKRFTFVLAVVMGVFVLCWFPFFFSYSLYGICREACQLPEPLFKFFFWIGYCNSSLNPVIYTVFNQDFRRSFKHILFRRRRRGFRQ
T1 sequence (P19328 whole entry): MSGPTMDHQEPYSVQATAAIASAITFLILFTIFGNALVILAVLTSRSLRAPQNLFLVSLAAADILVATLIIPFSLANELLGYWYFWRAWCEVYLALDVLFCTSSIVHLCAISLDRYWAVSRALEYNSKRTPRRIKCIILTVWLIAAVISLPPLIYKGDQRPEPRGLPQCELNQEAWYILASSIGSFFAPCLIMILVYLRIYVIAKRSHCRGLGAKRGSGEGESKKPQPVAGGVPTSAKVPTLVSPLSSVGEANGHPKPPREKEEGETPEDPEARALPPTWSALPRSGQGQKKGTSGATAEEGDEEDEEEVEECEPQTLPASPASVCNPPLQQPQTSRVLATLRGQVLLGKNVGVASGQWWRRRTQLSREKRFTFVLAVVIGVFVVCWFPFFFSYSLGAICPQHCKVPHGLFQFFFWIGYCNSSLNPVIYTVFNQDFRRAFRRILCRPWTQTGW
In words: The binding affinity was evaluated on alpha-2 adrenergic receptor expressed in rat cortex by using [3H]rauwolscine as radioligand. The method, boiled down:
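Male Sprague-Dawley rat cerebral cortex membranes, washed in Tris-HCl pH 7.4 and held in buffer with 10 μM pargiline and 0.1% ascorbic acid. Incubated 30 min at 25 °C with 0.5-1.5 nM [3H]rauwolscine; nonspecific binding with 10 μM phentolamine. Filtration, scintillation counting. Ki from Cheng-Prusoff; 2-3 experiments in triplicate.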

For experiment [2], the target named is D(2) dopamine receptor (Rattus norvegicus, UniProt P61169). Nature of the experiment: The binding affinity was evaluated on Dopamine receptor D2 expressed in rat striatum by using [3H]spiperone as radioligand. The method, boiled down:
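Rat striatum membranes in Tris-HCl with 10 μM pargyline, 0.1% ascorbic acid, 120 mM NaCl, 5 mM KCl, 2 mM CaCl2, 1 mM MgCl2. Incubated 15 min at 37 °C with 0.2–0.6 nM [3H]spiperone. Nonspecific binding with 1 μM (+)-butaclamol. Ki by Cheng-Prusoff. 2–3 experiments in triplicate.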

Experiment [3] deals with T2, Alpha-1B adrenergic receptor (Homo sapiens, UniProt P35368).
T2 sequence (P35368 whole entry): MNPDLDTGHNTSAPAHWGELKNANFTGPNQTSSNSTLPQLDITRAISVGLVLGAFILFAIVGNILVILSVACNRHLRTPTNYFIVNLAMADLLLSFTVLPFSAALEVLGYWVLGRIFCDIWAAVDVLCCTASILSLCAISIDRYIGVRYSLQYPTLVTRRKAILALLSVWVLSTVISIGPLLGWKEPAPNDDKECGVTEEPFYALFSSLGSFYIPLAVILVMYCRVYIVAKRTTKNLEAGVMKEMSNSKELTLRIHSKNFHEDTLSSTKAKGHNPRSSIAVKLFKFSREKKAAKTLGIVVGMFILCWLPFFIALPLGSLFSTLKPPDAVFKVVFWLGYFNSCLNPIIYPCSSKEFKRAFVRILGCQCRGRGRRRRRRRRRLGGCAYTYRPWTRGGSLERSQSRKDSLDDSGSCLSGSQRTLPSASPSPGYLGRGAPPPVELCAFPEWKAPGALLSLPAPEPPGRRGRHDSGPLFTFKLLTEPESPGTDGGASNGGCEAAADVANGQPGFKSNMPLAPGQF
Nature of the experiment: The binding affinity was evaluated on cloned human alpha-1B adrenergic receptor expressed in chinese hamster ovary(CHO) cells by using [3H]prazosin as radioligand. In a few lines:
(§1)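 Membranes (30 μg protein) from CHO cells stably expressing each human α1 subtype, in 50 mM Tris-HCl pH 7.4. Incubated with 0.1–0.4 nM [3H]prazosin for 30 min at 25 °C, competitor 1 pM–10 μM. Nonspecific binding with 10 μM phentolamine. Ki by Cheng-Prusoff. 2–3 experiments in triplicate.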

Experiment [4] concerns the target 5-hydroxytryptamine receptor 2A (Rattus norvegicus, UniProt P14842). Nature of the experiment: The binding affinity was evaluated on 5-hydroxytryptamine 2A receptor expressed in rat cortex by using [3H]ketanserin as radioligand. In a few lines: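 Rat cerebral cortex membranes in Tris-HCl pH 7.4 with 10 μM pargyline and 0.1% ascorbic acid. Incubated 20 min at 37 °C with 0.7–1.3 nM [3H]ketanserin. Nonspecific binding with 2 μM ketanserin. Filtration and scintillation counting. Ki by Cheng-Prusoff. 2–3 experiments in triplicate.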

For experiment [5], the target named is T2, Alpha-1B adrenergic receptor. Nature of the experiment: The binding affinity was evaluated on cloned human Alpha-1B adrenergic receptor expressed in chinese hamster ovary(CHO) cells by using [3H]prazosin as radioligand. The method, boiled down: as §1
Experiment [6] concerns the target T3, Alpha-1D adrenergic receptor (Homo sapiens, UniProt P25100).
T3 sequence (P25100 whole entry): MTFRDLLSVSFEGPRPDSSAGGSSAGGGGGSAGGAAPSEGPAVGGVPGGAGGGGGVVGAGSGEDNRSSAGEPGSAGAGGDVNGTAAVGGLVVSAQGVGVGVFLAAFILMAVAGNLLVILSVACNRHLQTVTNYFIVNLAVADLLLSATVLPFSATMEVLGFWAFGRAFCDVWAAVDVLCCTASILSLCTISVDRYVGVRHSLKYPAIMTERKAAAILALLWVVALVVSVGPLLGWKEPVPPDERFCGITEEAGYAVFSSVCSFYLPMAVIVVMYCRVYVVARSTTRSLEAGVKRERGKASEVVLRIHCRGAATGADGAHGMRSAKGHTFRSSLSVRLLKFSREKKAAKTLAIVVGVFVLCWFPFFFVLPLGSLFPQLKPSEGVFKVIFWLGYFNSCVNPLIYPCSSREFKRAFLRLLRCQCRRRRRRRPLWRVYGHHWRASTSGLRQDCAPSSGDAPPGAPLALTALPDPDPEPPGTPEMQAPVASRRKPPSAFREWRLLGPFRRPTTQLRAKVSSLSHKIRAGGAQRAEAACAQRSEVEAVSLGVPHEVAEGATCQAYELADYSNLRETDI
In words: The binding affinity was evaluated on cloned human Alpha-1D adrenergic receptor expressed in chinese hamster ovary(CHO) cells by using [3H]-prazosin as radioligand. The method, boiled down:
as §1

Experiment [7] has as its target T4, Alpha-1A adrenergic receptor (Homo sapiens, UniProt P35348).
T4 sequence (P35348 whole entry): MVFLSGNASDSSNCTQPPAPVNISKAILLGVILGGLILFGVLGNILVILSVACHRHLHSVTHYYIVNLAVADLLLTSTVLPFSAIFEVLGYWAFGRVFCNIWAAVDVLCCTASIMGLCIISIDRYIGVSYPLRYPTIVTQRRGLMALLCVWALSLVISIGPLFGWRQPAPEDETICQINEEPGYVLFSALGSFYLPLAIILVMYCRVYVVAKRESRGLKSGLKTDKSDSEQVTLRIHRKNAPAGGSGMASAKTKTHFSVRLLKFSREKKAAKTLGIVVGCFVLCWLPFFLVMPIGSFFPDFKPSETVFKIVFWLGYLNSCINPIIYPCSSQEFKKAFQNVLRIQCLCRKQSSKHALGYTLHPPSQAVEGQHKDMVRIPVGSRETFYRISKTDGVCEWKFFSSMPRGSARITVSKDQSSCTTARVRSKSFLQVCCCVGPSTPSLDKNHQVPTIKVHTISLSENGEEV
In words: The binding affinity was evaluated on cloned human Alpha-1A adrenergic receptor expressed in chinese hamster ovary(CHO) cells by using [3H]prazosin as radioligand. In a few lines:
as §1

In experiment [8] the target is T5, 5-hydroxytryptamine receptor 1A (Homo sapiens, UniProt P08908).
T5 sequence (P08908 whole entry): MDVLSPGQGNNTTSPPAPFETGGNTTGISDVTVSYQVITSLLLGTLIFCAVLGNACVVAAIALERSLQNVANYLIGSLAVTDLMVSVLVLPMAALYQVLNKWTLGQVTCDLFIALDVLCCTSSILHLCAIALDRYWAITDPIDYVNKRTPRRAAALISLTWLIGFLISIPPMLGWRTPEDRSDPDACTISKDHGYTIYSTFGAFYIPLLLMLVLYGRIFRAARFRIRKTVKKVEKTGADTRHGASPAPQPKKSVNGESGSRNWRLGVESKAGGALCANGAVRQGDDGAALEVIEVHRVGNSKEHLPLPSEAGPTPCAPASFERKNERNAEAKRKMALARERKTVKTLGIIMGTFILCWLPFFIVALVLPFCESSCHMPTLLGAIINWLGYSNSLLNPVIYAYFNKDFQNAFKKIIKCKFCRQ
In words: The binding affinity was evaluated on cloned human 5-hydroxytryptamine 1A receptor expressed in HeLa cells by using DPAT as radioligand. In a few lines:
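Membranes from HeLa cells stably expressing human 5-HT1A, in 50 mM Tris-HCl pH 7.4, 2.5 mM MgCl2, 10 μM pargyline. Nonspecific binding with 10 μM 5-HT. Filtration. Ki by Cheng-Prusoff. 2–3 experiments in triplicate.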

The target of experiment [9] is T4, Alpha-1A adrenergic receptor. In words: The binding affinity was evaluated on cloned human alpha-1A adrenergic receptor expressed in chinese hamster ovary(CHO) cells by using [3H]prazosin as radioligand. The method, boiled down:
as §1

Experiment [10] deals with T3, Alpha-1D adrenergic receptor. Nature of the experiment: The binding affinity was evaluated on cloned human alpha-1D adrenergic receptor expressed in chinese hamster ovary(CHO) cells by using [3H]prazosin as radioligand. In a few lines:
as §1

In experiment [11] the target is T1, Alpha-2A adrenergic receptor [16-465]/Alpha-2B adrenergic receptor/Alpha-2C adrenergic receptor. Nature of the experiment: The binding affinity was evaluated on Alpha-2 adrenergic receptor expressed in rat cortex by using [3H]rauwolscine as radioligand. The method, boiled down:
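Male Sprague-Dawley rat cerebral cortex membranes, washed in Tris-HCl pH 7.4 and resuspended with 10 μM pargyline and 0.1% ascorbic acid. Incubated 30 min at 25 °C with 0.5–1.5 nM [3H]rauwolscine. Nonspecific binding with 10 μM phentolamine. Filtration on PEI-treated filters. Ki by Cheng-Prusoff. 2–3 experiments in triplicate.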

D(2) dopamine receptor, sequence (P61169 whole entry): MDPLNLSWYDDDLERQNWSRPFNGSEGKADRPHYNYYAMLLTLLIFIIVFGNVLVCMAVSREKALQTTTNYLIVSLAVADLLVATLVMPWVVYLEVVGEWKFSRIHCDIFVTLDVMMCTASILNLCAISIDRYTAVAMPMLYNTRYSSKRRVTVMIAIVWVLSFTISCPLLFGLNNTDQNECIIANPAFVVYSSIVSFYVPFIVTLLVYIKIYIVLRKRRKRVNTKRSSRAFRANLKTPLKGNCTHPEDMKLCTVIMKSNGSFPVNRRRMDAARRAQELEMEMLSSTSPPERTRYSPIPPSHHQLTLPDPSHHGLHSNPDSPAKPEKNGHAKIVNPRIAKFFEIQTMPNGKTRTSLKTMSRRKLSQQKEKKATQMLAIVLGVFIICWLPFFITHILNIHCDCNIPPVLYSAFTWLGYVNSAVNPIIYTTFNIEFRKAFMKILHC
5-hydroxytryptamine receptor 2A, sequence (P14842 whole entry): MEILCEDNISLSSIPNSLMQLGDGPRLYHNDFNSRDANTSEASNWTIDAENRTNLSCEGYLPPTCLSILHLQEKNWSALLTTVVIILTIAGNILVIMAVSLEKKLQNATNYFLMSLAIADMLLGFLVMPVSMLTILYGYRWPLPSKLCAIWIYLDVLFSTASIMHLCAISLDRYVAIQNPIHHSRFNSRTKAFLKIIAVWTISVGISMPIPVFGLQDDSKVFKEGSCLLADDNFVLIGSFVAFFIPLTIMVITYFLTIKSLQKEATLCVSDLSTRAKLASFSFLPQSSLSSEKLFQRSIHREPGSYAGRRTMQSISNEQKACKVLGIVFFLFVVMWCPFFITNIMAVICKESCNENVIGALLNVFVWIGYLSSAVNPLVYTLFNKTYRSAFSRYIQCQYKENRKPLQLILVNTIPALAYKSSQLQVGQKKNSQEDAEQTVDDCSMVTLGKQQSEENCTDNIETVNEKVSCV

Regarding `CCCN(CCC)C1CCc2cccc(O)c2C1` (stereo not given), the pKi in [1] is 6.08; in experiment [2], < 6; in experiment [3], < 6; in experiment [4], < 6.

Regarding `COc1cccc(OC)c1OCCNCCOc1ccccc1OCc1ccccc1`, the pKi in [5] was 9.27; in [6] it was 10.2; in experiment [7], 9.33; in experiment [8], 7.93.

As for `COc1cccc(OC)c1OCCNCC1C(=O)c2ccccc2SC1c1ccccc1` (stereo not given), the negative logarithm of the Ki (pKi) in experiment [5] is < 6; in experiment [9] it was 7.42; in experiment [10], 6.37; in experiment [8] it was 7.36.

`COc1cccc(OC)c1OCCNCC1Oc2ccccc2CC1c1ccccc1` (stereo not given): the pKi is 6.58 in experiment [5]; 6.78 in experiment [9]; 7.28 in experiment [6]; 6.86 in [10]; < 6 in [2]; 8.49 in experiment [7]. In addition, the pKi in experiment [3] was 6.51; in experiment [4], < 6; in experiment [8], 6.84; in experiment [11] it was < 6.

As to `COc1cccc(OC)c1OCCNCC1C(=O)c2ccccc2CC1c1ccccc1` (stereo not given), the negative-log Ki (pKi) in experiment [9] was 8.06; in experiment [1], 6.45; in experiment [10], 6.88; in [2] it was < 6; in experiment [3] it was 6.11; in [4], 6.63. Also, the pKi in experiment [8] was found to be 6.83.

Regarding `COc1cccc(OC)c1OCCNCC1=Cc2ccccc2OC1c1ccccc1` (stereo not given), the pKi in experiment [5] stood at 6.84; in experiment [6], 6.95; in experiment [7], 7.14; in experiment [8] it was 8.08.

As for `COc1cccc(OC)c1OCCNCC1C(=O)c2ccccc2OC1c1ccccc1` (stereo not given), the negative logarithm of the Ki (pKi) in experiment [9] was 9.22; in experiment [1], < 6; in [10], 7.93; in experiment [2], < 6; in experiment [3], 6.84; in [4], 6.2. This molecule also displayed a pKi in experiment [8] of 6.73.

Regarding `COc1cccc(OC)c1OCCNCC1COc2ccccc2O1` (stereo not given) [WB-4101 hydrochloride], the pKi in [9] stood at 9.37; in experiment [1] it was 7.83; in experiment [2], 6.91; in experiment [4], 6; in [8], 8.68.

The values are drawn from BindingDB's records for doi:10.1021/jm9910324 (University of Camerino, 1999).
